Assay results reported in ChEMBL document CHEMBL4351026, “Antifungal activity, mode of action variability, and subcellular distribution of coumarin-based antifungal azoles” (Eur J Med Chem, 2019).
≈ marks a conversion by molar mass, not a printed value. Calls of active or inactive are those of the source. No cut-off for these calls is given here.

Legend:
Candida parapsilosis [1] = assay: Antifungal activity against Candida parapsilosis ATCC 90018 assessed as reduction in fungal cell growth incubated for 24 hrs by MTT based broth double dilution method; assay type: functional; settings: Lodderomyces parapsilosis, ATCC 90018, 24 h
In short: (§1)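 Broth double-dilution in Casitone broth. Starter cultures were grown 24 or 48 h at 37 °C, 5% CO₂, diluted 1:100, and added to serial two-fold dilutions at 64 to 0.007 µg/mL. Final inoculum was 5 x 10^4 to 5 x 10^5 CFU/mL; DMSO was 0.0012–1.3%. Plates were incubated at 37 °C, 5% CO₂, then MTT was added for 2 h. MIC followed CLSI M27-A3. Triplicates, two independent experiments.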

Candida albicans [2] = assay: Antifungal activity against Candida albicans P-87 assessed as reduction in fungal cell growth incubated for 24 hrs by MTT based broth double dilution method; assay type: functional; settings: P-87, 24 h; in short: as §1
[3] = tested on: Meyerozyma guilliermondii; assay: Antifungal activity against Candida guilliermondii T-47 assessed as reduction in fungal cell growth incubated for 24 hrs by MTT based broth double dilution method; assay type: functional; settings: T-47, 24 h; in short: as §1
Candida albicans [4] = assay: Antifungal activity against Candida albicans SN152 assessed as reduction in fungal cell growth incubated for 24 hrs by MTT based broth double dilution method; assay type: functional; settings: SN152, 24 h; in short: as §1
Candida dubliniensis = assay: Antifungal activity against Candida dubliniensis T-99 assessed as reduction in fungal cell growth incubated for 24 hrs by MTT based broth double dilution method; assay type: functional; settings: T-99, 24 h; in short: as §1
Candida albicans [5] = assay: Antifungal activity against Candida albicans ATCC 90028 assessed as reduction in fungal cell growth incubated for 24 hrs by MTT based broth double dilution method; assay type: functional; settings: ATCC 90028, 24 h; in short: as §1
Candida parapsilosis [6] = assay: Antifungal activity against Candida parapsilosis ATCC 22019 assessed as reduction in fungal cell growth incubated for 24 hrs by MTT based broth double dilution method; assay type: functional; settings: Lodderomyces parapsilosis, ATCC 22019, 24 h; in short: as §1
Nakaseomyces glabratus [7] = assay: Antifungal activity against Candida glabrata 192 assessed as reduction in fungal cell growth incubated for 24 hrs by MTT based broth double dilution method; assay type: functional; settings: Nakaseomyces glabratus, 192, 24 h; in short: as §1
Nakaseomyces glabratus [8] = assay: Antifungal activity against Candida glabrata ATCC 2001 assessed as reduction in fungal cell growth incubated for 24 hrs by MTT based broth double dilution method; assay type: functional; settings: ATCC 2001, 24 h; in short: as §1
Nakaseomyces glabratus [9] = assay: Antifungal activity against Candida glabrata ATCC 66032 assessed as reduction in fungal cell growth incubated for 24 hrs by MTT based broth double dilution method; assay type: functional; settings: ATCC 66032, 24 h; in short: as §1
Cytochrome P450 3A4 = Cytochrome P450 3A4 (Homo sapiens, UniProt P08684); assay: Inhibition of recombinant human CYP3A4 using Luciferin-PPXE as substrate preincubated for 10 mins followed by NADPH addition measured after 15 mins by luminometric method; assay type: ADME
In short: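 P450-Glo luminescent assay, Luciferin-PPXE substrate. Compound was mixed with membranes containing recombinant human CYP3A4; controls were vehicle with membranes lacking CYP3A4. After 10 min preincubation at 37 °C, NADPH regeneration reagent was added and the mixture kept 15 min at 37 °C. Luciferin detection reagent stopped the reaction; after 20 min at room temperature, luminescence was read. Duplicates.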

Candida albicans [10] = assay: Antifungal activity against Candida albicans ATCC 90028 assessed as reduction in fungal cell growth incubated for 48 hrs by MTT based broth double dilution method; assay type: functional; settings: ATCC 90028, 48 h; in short: as §1
Candida albicans [11] = assay: Antifungal activity against Candida albicans SN152 assessed as reduction in fungal cell growth incubated for 48 hrs by MTT based broth double dilution method; assay type: functional; settings: SN152, 48 h; in short: as §1
Nakaseomyces glabratus [12] = assay: Antifungal activity against Candida glabrata ATCC 66032 assessed as reduction in fungal cell growth incubated for 48 hrs by MTT based broth double dilution method; assay type: functional; settings: ATCC 66032, 48 h; in short: as §1
Nakaseomyces glabratus [13] = assay: Antifungal activity against Candida glabrata 192 assessed as reduction in fungal cell growth incubated for 48 hrs by MTT based broth double dilution method; assay type: functional; settings: Nakaseomyces glabratus, 192, 48 h; in short: as §1
Candida albicans [14] = assay: Antifungal activity against Candida albicans SN152 assessed as zone inhibition at 25 ug incubated for 24 hrs by disk diffusion method; assay type: functional, organism-based
In short: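 Strains were streaked on YPD agar and grown at 30 °C: 24 h for parental SN152, 48 h for the erg11ΔΔ erg3ΔΔ mutant. Colonies were suspended in PBS and adjusted to OD 0.02 (SN152) or 0.03 (mutant), then spread on Casitone plates. A 6-mm disk loaded with 25 µg compound was placed centrally. Plates were incubated at 30 °C and photographed after 24 h.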

Candida albicans [15] = assay: Antifungal activity against ERG11/ERG3 knocked out Candida albicans SN152 assessed as zone of inhibition at 25 ug […] by disk diffusion method; assay type: functional, organism-based

Cytochrome P450 3A4, sequence (P08684 whole entry): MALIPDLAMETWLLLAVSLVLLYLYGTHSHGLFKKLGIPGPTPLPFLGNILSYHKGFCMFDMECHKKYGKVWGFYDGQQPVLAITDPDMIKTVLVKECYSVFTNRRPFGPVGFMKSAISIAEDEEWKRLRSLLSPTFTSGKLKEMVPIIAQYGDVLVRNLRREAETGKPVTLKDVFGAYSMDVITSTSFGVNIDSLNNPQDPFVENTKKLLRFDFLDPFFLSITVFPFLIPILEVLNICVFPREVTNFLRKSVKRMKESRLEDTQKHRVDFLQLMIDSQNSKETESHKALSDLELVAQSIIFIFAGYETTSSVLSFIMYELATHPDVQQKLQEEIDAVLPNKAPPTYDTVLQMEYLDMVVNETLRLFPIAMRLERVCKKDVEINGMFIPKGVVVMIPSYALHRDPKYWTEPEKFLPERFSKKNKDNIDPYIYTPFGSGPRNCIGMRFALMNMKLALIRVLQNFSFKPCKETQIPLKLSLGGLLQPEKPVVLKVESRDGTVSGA

MIC (Candida parapsilosis [1]) | MIC (Candida albicans [2]) | MIC [3] | MIC (Candida albicans [4]) | MIC (Candida dubliniensis) | MIC (Candida albicans [5]) | MIC (Candida parapsilosis [6]) | MIC (Nakaseomyces glabratus [7]) | MIC (Nakaseomyces glabratus [8]) | MIC (Nakaseomyces glabratus [9]) | IC50 (Cytochrome P450 3A4) | MIC (Candida albicans [10]) | MIC (Candida albicans [11]) | MIC (Nakaseomyces glabratus [12]) | MIC (Nakaseomyces glabratus [13]) | Structure (SMILES) | inhibition zone (IZ) (Candida albicans [14]) | inhibition zone (IZ) (Candida albicans [15])
1 µg/mL (≈ 2.17 µM) | 1 µg/mL (≈ 2.17 µM) | 8 µg/mL (≈ 17.4 µM) | 0.5 µg/mL (≈ 1.09 µM) | 8 µg/mL (≈ 17.4 µM) | 1 µg/mL (≈ 2.17 µM) | 8 µg/mL (≈ 17.4 µM) | 16 µg/mL (≈ 34.8 µM) | > 64 µg/mL | 64 µg/mL (≈ 139 µM) | – | – | – | – | – | O=C(NCC(O)(Cn1cncn1)c1ccc(F)cc1F)c1cc2ccc(Cl)cc2[nH]c1=O (racemic) | – | –
2 µg/mL (≈ 4.39 µM) | 2 µg/mL (≈ 4.39 µM) | > 64 µg/mL | 4 µg/mL (≈ 8.78 µM) | > 64 µg/mL | 1 µg/mL (≈ 2.2 µM) | > 64 µg/mL | > 64 µg/mL | > 64 µg/mL | > 64 µg/mL | – | – | – | – | – | COc1ccc2cc(C(=O)NCC(O)(Cn3cncn3)c3ccc(F)cc3F)c(=O)[nH]c2c1 (racemic) | – | –

Continued, molecule first:

Structure (SMILES) | MIC (Candida parapsilosis [1]) | MIC (Candida albicans [2]) | MIC [3] | MIC (Candida albicans [4]) | MIC (Candida dubliniensis) | MIC (Candida albicans [5]) | MIC (Candida parapsilosis [6]) | MIC (Nakaseomyces glabratus [7]) | MIC (Nakaseomyces glabratus [8]) | MIC (Nakaseomyces glabratus [9]) | IC50 (Cytochrome P450 3A4) | MIC (Candida albicans [10]) | MIC (Candida albicans [11]) | MIC (Nakaseomyces glabratus [12]) | MIC (Nakaseomyces glabratus [13]) | inhibition zone (IZ) (Candida albicans [14]) | inhibition zone (IZ) (Candida albicans [15])
O=C(NCC(O)(Cn1cncn1)c1ccc(F)cc1F)c1cc2ccccc2[nH]c1=O (racemic) | 2 µg/mL (≈ 4.7 µM) | 1 µg/mL (≈ 2.35 µM) | 8 µg/mL (≈ 18.8 µM) | 0.5 µg/mL (≈ 1.18 µM) | 8 µg/mL (≈ 18.8 µM) | 2 µg/mL (≈ 4.7 µM) | 8 µg/mL (≈ 18.8 µM) | 16 µg/mL (≈ 37.6 µM) | 64 µg/mL (≈ 150 µM) | > 64 µg/mL | – | – | – | – | – | – | –
O=C(NCC(O)(Cn1cncn1)c1ccc(F)cc1F)c1cc2ccc(O)cc2oc1=O (racemic) | > 64 µg/mL | 64 µg/mL (≈ 145 µM) | > 64 µg/mL | > 64 µg/mL | > 64 µg/mL | 64 µg/mL (≈ 145 µM) | > 64 µg/mL | > 64 µg/mL | 64 µg/mL (≈ 145 µM) | > 64 µg/mL | – | – | – | – | – | – | –
CCC(CC)Oc1ccc2cc(C(=O)NCC(O)(Cn3cncn3)c3ccc(F)cc3F)c(=O)oc2c1 (racemic) | 0.5 µg/mL (≈ 0.976 µM) | 0.125 µg/mL (≈ 0.244 µM) | 2 µg/mL (≈ 3.9 µM) | 0.25 µg/mL (≈ 0.488 µM) | 2 µg/mL (≈ 3.9 µM) | 0.125 µg/mL (≈ 0.244 µM) | 2 µg/mL (≈ 3.9 µM) | 4 µg/mL (≈ 7.8 µM) | 32 µg/mL (≈ 62.4 µM) | > 64 µg/mL | ≥ 2500 nM | 0.5 µg/mL (≈ 0.976 µM) | 0.5 µg/mL (≈ 0.976 µM) | > 64 µg/mL | 8 µg/mL (≈ 15.6 µM) | – | –
CCC(CC)Oc1ccc2cc(C(=O)NCC(O)(Cn3ccnc3)c3ccc(F)cc3F)c(=O)oc2c1 (racemic) | 0.125 µg/mL (≈ 0.244 µM) | 0.015 µg/mL (≈ 0.0293 µM) | 0.125 µg/mL (≈ 0.244 µM) | 0.03 µg/mL (≈ 0.0586 µM) | 0.25 µg/mL (≈ 0.489 µM) | 0.03 µg/mL (≈ 0.0586 µM) | 0.25 µg/mL (≈ 0.489 µM) | 1 µg/mL (≈ 1.95 µM) | 4 µg/mL (≈ 7.82 µM) | 2 µg/mL (≈ 3.91 µM) | 332 nM | 0.06 µg/mL (≈ 0.117 µM) | 0.06 µg/mL (≈ 0.117 µM) | 4 µg/mL (≈ 7.82 µM) | 2 µg/mL (≈ 3.91 µM) | Active | Active
